Target: T1, human CD39 (Homo sapiens, UniProt P49961)
T1 sequence (P49961 1-510): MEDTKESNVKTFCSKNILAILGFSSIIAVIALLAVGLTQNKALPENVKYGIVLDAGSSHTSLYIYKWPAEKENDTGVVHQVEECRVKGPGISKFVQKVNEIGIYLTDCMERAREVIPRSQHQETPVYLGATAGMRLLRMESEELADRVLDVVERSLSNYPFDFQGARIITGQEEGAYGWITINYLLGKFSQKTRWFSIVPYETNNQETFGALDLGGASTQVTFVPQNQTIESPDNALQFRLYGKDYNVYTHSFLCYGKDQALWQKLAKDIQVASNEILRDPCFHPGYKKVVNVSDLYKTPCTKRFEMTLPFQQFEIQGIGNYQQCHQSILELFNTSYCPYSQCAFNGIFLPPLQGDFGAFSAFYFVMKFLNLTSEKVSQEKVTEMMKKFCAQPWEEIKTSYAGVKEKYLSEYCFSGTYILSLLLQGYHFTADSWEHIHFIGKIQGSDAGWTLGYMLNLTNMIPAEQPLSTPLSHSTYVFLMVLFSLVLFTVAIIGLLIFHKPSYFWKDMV
Format: biochemical
Conditions: for inhibition of CD39 (in words): library screen at 10 µM, figure 3
Outline: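 CD39 came from human umbilical cord membranes (50.0 ng protein per well). Substrate was 50 µM ATP in 10 mM HEPES, 2 mM CaCl2, 1 mM MgCl2, pH 7.4, with ≤2% DMSO. Enzyme and test compound were preincubated 5 min at 37°C; reaction ran 15 min at 37°C. Malachite green/molybdate was added and A600 read after 20 min at 25°C, minus a heat-denatured enzyme blank. Screening was at 10 µM; curves spanned 0.1–300 µM; n=3.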

Structure (SMILES)	inhibition of CD39 (in words)	inhibition at 10 µM (read-out: inhibition of human CD39) [%]
CCc1cc2c(cc1N1CCC(N3CCOCC3)CC1)C(C)(C)c1[nH]c3cc(C#N)ccc3c1C2=O [alectinib, Alectinib]	did not inhibit	
C[C@@H](Oc1cc(-c2cnn(C3CCNCC3)c2)cnc1N)c1c(Cl)ccc(F)c1Cl [critozinib, Crizotinib]	did not inhibit	
Cc1ccc(C(=O)Nc2ccc(CN3CCN(C)CC3)c(C(F)(F)F)c2)cc1C#Cc1cnc2cccnn12 [ponatinib, Ponatinib]		33
